Common to all, as to assay type: functional, cell-based
The target of test [1] is G-protein coupled receptor 68 (Homo sapiens) (UniProt Q15743). As to the kind of experiment: Positive allosteric modulation of human GPR68 expressed in HEK293T cells co-expressing Gs assessed as stimulation of proton-mediated cAMP production by measuring allosteric affinity cooperativity in HBSS buffer containing pH 6.8 to 8.2 HEPES/pH 8.3 to 8.6 TAPS measured after 20 to 30 mins in presence of PDE inhibitor Ro 20-1724 by luciferase-glo reporter gene assay. The gist of the method: (§1)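 Transient co-transfection of HEK293T with receptor and GloSensor plasmids using PEI, overnight, then replated in DMEM + 1% dFBS for 6–24 h. Luciferin 3.5 mM loaded for 1 h at 37 °C in HBSS/20 mM TAPS, pH 8.40. Proton series: Ca/Mg-free HBSS with MES (pH 5.60–6.70), HEPES (6.80–8.20) or TAPS (8.30–8.60), plus 10 μM Ro 20-1724. BSA 1 mg/mL added where solubility required. Luminescence read at 20–30 min. At least six 16-point proton curves across modulator concentrations, quadruplicate, ≥3 independent assays.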
G-protein coupled receptor 68 (Homo sapiens), sequence (Q15743 whole entry): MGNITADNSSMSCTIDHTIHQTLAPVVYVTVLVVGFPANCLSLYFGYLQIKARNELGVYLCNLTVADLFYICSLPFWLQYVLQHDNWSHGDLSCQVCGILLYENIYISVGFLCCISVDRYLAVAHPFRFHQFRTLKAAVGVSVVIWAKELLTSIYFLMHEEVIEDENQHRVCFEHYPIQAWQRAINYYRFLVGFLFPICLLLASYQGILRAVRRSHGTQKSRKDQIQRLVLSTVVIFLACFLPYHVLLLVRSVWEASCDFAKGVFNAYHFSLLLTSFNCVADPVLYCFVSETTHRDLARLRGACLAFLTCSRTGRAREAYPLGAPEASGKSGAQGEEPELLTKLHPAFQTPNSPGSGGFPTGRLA
On the technique in general: cAMP levels reflect the balance of adenylyl cyclase and phosphodiesterase activity.

For test [2] the target is unchanged. As to the kind of experiment: Positive allosteric modulation of human GPR68 expressed in HEK293T cells co-expressing Gs assessed as stimulation of proton-mediated cAMP production by measuring efficacy cooperativity in HBSS buffer containing pH 6.8 to 8.2 HEPES/pH 8.3 to 8.6 TAPS measured after 20 to 30 mins in presence of PDE inhibitor Ro 20-1724 by luciferase-glo reporter gene assay. An outline of the steps: as §1

Test [3] has the same target. As to the kind of experiment: Positive allosteric modulation of human GPR68 expressed in HEK293T cells co-expressing Gs assessed as stimulation of proton-mediated cAMP production by measuring allosteric index in HBSS buffer containing pH 6.8 to 8.2 HEPES/pH 8.3 to 8.6 TAPS measured after 20 to 30 mins in presence of PDE inhibitor Ro 20-1724 by luciferase-glo reporter gene assay. An outline of the steps:
as §1

Structures are written as SMILES.

As for `Cc1ccc(CNc2nc(N)nc(-c3ccccc3CO)n2)cc1`, the log(activity) in test [1] turned out to be 0.9; in test [2] it was 0.32. Further, the Activity index in test [3] was determined as 5.6.

`Nc1nc(NCc2ccc(Oc3ccccc3)cc2)nc(-c2ccccc2CO)n1`: the log(activity) was 0.95 in test [1] and 0 in test [2]. The Activity index in test [3] is 6.14.

For the molecule `CNc1nc(NCc2ccccc2)nc(-c2ccccc2CO)n1`, the log(activity) came to 0.48 in test [1] and 0.37 in test [2]. Moreover, in test [3], the Activity index is 5.36.

As for `Cc1cccc(CNc2nc(N)nc(-c3ccccc3CO)n2)c1`, the log(activity) was found to be 0.92 in test [1] and 0.25 in test [2]. Also, the Activity index in test [3] is 5.57.

Turning to `Nc1nc(NCc2ccccc2C(F)(F)F)nc(-c2ccccc2CO)n1`, the values for the log(activity) in test [1] and in test [2] were 0.6 and 0.31, respectively. Besides, the Activity index in test [3] is 5.96.

As to `Nc1nc(NCc2ccc(F)cc2)nc(-c2c(F)cccc2CO)n1`, the figures for the log(activity) in test [1] and in test [2] were 1.01 and 0.09, respectively. Also, the Activity index in test [3] amounted to 5.55.

With `Nc1nc(NCc2ccc(C(F)(F)F)cc2)nc(-c2ccccc2CO)n1`, the log(activity) was determined as 0.78 in test [1] and 0.3 in test [2]. Moreover, in test [3], the Activity index amounted to 6.1.

For the molecule `NCc1ccccc1-c1nc(N)nc(NCc2ccccc2)n1`, the log(activity) was 0.86 in test [1] and 0.3 in test [2]. The Activity index in test [3] was 5.01.

`COc1ccc(CO)c(-c2nc(N)nc(NCc3ccccc3)n2)c1`: the log(activity) in test [1] worked out at 0.61; in test [2], 0.18. Moreover, the Activity index in test [3] worked out at 4.77.

In the case of `Nc1nc(NCc2ccccc2)nc(-c2c(F)cccc2CO)n1`, the log(activity) in test [1] turned out to be 1.15; in test [2], 0.35. Moreover, in test [3], the Activity index amounted to 5.19.

Regarding `Nc1nc(NCCCCc2ccccc2)nc(-c2c(F)cccc2CO)n1`, the figures for the log(activity) in test [1] and in test [2] were 1.24 and 0.06, respectively. Moreover, the Activity index in test [3] is 5.34.

For `Nc1nc(NCCc2ccc(Oc3ccccc3)cc2)nc(-c2ccccc2CO)n1`, the log(activity) in test [1] is 0.83; in test [2], 0.03. In test [3], the Activity index came to 5.9.

As for `COc1cccc(CNc2nc(N)nc(-c3ccccc3CO)n2)c1`, the figures for the log(activity) in test [1] and in test [2] were 0.89 and 0.23, respectively. Besides, the Activity index in test [3] was 5.22.

With `COc1ccc(CNc2nc(N)nc(-c3ccccc3CO)n2)cc1`, the log(activity) in test [1] was 0.78; in test [2] it was 0.49. The Activity index in test [3] is 4.61.

In the case of `CCOc1ccc(CNc2nc(N)nc(-c3ccccc3CO)n2)cc1`, the log(activity) in test [1] was 0.81; in test [2], -0.01. Besides, the Activity index in test [3] came to 5.57.

Regarding `Nc1nc(NCCCCc2ccccc2)nc(-c2cc(Cl)ccc2CO)n1`, the log(activity) in test [1] stood at 1.09; in test [2], 0.06. Also, the Activity index in test [3] is 6.14.

On to `Nc1nc(NCCCc2ccccc2)nc(-c2ccccc2CO)n1`, for which the log(activity) in test [1] is 0.81; in test [2], 0.08. Also, the Activity index in test [3] was found to be 6.11.

For `CC(C)Oc1ccc(-c2nc(N)nc(NCc3ccccc3)n2)c(CO)c1`, the log(activity) in test [1] amounted to 0.56; in test [2] it was 0.27. In addition, in test [3], the Activity index was 5.74.

As for `Nc1nc(NCc2ccccc2)nc(-c2ccc(F)cc2CO)n1`, the log(activity) in test [1] amounted to 0.64; in test [2], 0.24. In addition, in test [3], the Activity index came out at 5.46.

With `Nc1nc(Nc2ccccc2)nc(-c2ccccc2CO)n1`, the log(activity) in test [1] was 0.72; in test [2], 0.4. In addition, the Activity index in test [3] came to 5.04.

As for `Nc1nc(NCc2ccccc2)nc(-c2ccc(Cl)cc2CO)n1`, the log(activity) in test [1] came out at 1.01; in test [2], 0.11. Further, the Activity index in test [3] was 5.87.

For `Nc1nc(NCCc2ccccc2)nc(-c2ccccc2CO)n1`, the results for the log(activity) in test [1] and in test [2] were 0.88 and 0.24, respectively. For the same molecule, the Activity index in test [3] was determined as 5.62.

Take `Nc1nc(NCc2cccc(C(F)(F)F)c2)nc(-c2ccccc2CO)n1`: the log(activity) in test [1] stood at 0.64; in test [2], 0.32. Moreover, the Activity index in test [3] came out at 6.07.

Regarding `CCNc1nc(NCc2ccccc2)nc(-c2ccccc2CO)n1`, the log(activity) in test [1] was 0.47; in test [2], 0.25. The Activity index in test [3] was 5.34.

As to `CC(C)Oc1ccc(CNc2nc(N)nc(-c3ccccc3CO)n2)cc1`, the log(activity) in test [1] was 0.53; in test [2], 0.17. Moreover, in test [3], the Activity index was determined as 5.69.

Regarding `Nc1nc(NCc2ccc(F)cc2)nc(-c2ccccc2CO)n1`, the log(activity) in test [1] was determined as 1.09; in test [2], 0.36. Also, the Activity index in test [3] was found to be 5.42.

In the case of `COc1ccc(-c2nc(N)nc(NCc3ccccc3)n2)c(CO)c1`, the figures for the log(activity) in test [1] and in test [2] were 0.46 and 0.14, respectively. Also, the Activity index in test [3] turned out to be 4.97.

As for `Nc1nc(NCc2ccccc2Cl)nc(-c2ccccc2CO)n1`, the log(activity) in test [1] came out at 0.64; in test [2], 0.23. Also, in test [3], the Activity index stood at 5.94.

In the case of `Nc1nc(NCCCc2ccc(Oc3ccccc3)cc2)nc(-c2c(F)cccc2CO)n1`, the log(activity) stood at 1.15 in test [1] and 0.01 in test [2]. Moreover, the Activity index in test [3] is 6.1.

Turning to `Cc1ccccc1CNc1nc(N)nc(-c2ccccc2CO)n1`, the log(activity) in test [1] is 0.54; in test [2], 0.33. In test [3], the Activity index was determined as 5.57.

For the molecule `Nc1nc(NCc2cccc(F)c2)nc(-c2ccccc2CO)n1`, the log(activity) in test [1] was determined as 0.7; in test [2], 0.33. Further, in test [3], the Activity index was 5.55.

As to `Nc1nc(NCCCCc2ccc(Oc3ccccc3)cc2)nc(-c2ccccc2CO)n1`, the figures for the log(activity) in test [1] and in test [2] were 1.03 and 0.09, respectively. Further, the Activity index in test [3] stood at 5.94.

As to `Nc1nc(NCc2cccc(Cl)c2)nc(-c2ccccc2CO)n1`, the log(activity) in test [1] came out at 0.48; in test [2], 0.46. Further, the Activity index in test [3] came to 5.9.

As for `Nc1nc(NCCc2ccc(Oc3ccccc3)cc2)nc(-c2cc(Cl)ccc2CO)n1`, the log(activity) in test [1] was 1.39; in test [2], -0.04. Moreover, in test [3], the Activity index came to 5.87.

Take `COc1ccccc1CNc1nc(N)nc(-c2ccccc2CO)n1`: the log(activity) in test [1] stood at 0.98; in test [2] it was 0.06. In addition, the Activity index in test [3] is 5.03.

Regarding `Nc1nc(NCc2ccccc2)nc(-c2cccc(F)c2CO)n1`, the log(activity) in test [1] worked out at 0.59; in test [2], 0.27. Also, the Activity index in test [3] worked out at 4.86.

As for `Nc1nc(NCc2ccccc2F)nc(-c2c(F)cccc2CO)n1`, the log(activity) turned out to be 1.09 in test [1] and 0.09 in test [2]. For the same molecule, the Activity index in test [3] is 5.4.

Consider `Nc1nc(NCc2ccc(OC3CC3)cc2)nc(-c2ccccc2CO)n1`, for which the values for the log(activity) in test [1] and in test [2] were 0.67 and 0.04, respectively. Moreover, the Activity index in test [3] is 5.77.

For the molecule `COc1ccccc1CNc1nc(N)nc(-c2c(F)cccc2CO)n1`, the log(activity) in test [1] is 1.12; in test [2] it was -0.12. For the same molecule, in test [3], the Activity index amounted to 5.11.

For `CCOc1ccc(-c2nc(N)nc(NCc3ccccc3)n2)c(CO)c1`, the log(activity) in test [1] was 0.87; in test [2] it was 0.1. Further, the Activity index in test [3] was 5.34.

For the molecule `COc1cccc(-c2nc(N)nc(NCc3ccccc3)n2)c1CO`, the log(activity) is 0.4 in test [1] and 0.3 in test [2]. In addition, the Activity index in test [3] worked out at 4.86.

Take `Nc1nc(NCCCc2ccccc2)nc(-c2c(F)cccc2CO)n1`: the log(activity) is 1.19 in test [1] and 0.02 in test [2]. The Activity index in test [3] is 5.67.

Regarding `Nc1nc(NCCc2ccccc2)nc(-c2c(F)cccc2CO)n1`, the log(activity) worked out at 1.06 in test [1] and 0.03 in test [2]. In addition, in test [3], the Activity index was 6.13.

Turning to `Nc1nc(NCc2ccccc2)nc(-c2c(Cl)cccc2CO)n1`, the figures for the log(activity) in test [1] and in test [2] were 1.25 and -0.12, respectively. For the same molecule, the Activity index in test [3] came out at 5.56.

For `Nc1nc(NCCc2ccc(Oc3ccccc3)cc2)nc(-c2c(F)cccc2CO)n1`, the log(activity) was 1.14 in test [1] and -0.06 in test [2]. The Activity index in test [3] turned out to be 6.14.

Regarding `Nc1nc(NCc2ccccc2)nc(-c2cc(F)ccc2CO)n1`, the log(activity) in test [1] was found to be 0.91; in test [2] it was 0.2. Moreover, the Activity index in test [3] is 5.69.

`Nc1nc(NCCCc2ccc(Oc3ccccc3)cc2)nc(-c2ccccc2CO)n1`: the log(activity) was 1.19 in test [1] and -0.01 in test [2]. For the same molecule, in test [3], the Activity index turned out to be 5.84.

Consider `Cc1cccc(CNc2nc(N)nc(-c3c(F)cccc3CO)n2)c1`, for which the log(activity) in test [1] stood at 0.84; in test [2], 0.14. In test [3], the Activity index turned out to be 5.42.

Consider `Nc1nc(NCc2ccccc2)nc(-c2cc(Cl)ccc2CO)n1`, for which the log(activity) came to 1.2 in test [1] and 0.09 in test [2]. Further, in test [3], the Activity index was found to be 5.78.

Source of the values: ChEMBL document CHEMBL4406806, “Design, Synthesis, and Characterization of Ogerin-Based Positive Allosteric Modulators for G Protein-Coupled Receptor 68 (GPR68)” (J Med Chem, 2019).
